As usually defined, the IC50 is the concentration that inhibits the measured activity by half.

For assay [1], the system named is Influenza A virus. The experiment in a line: Antiviral activity against influenza A (A/North Carolina/01/2009 (H1N1)) virus harboring neuraminidase H275Y mutant after 16 to 18 hrs by fetuin substrate based colorimetric assay. Format: functional, organism-based. The essentials:
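Colorimetric NA inhibition with fetuin substrate. Virus was diluted in NA-Star buffer (26 mM MES, 4 mM CaCl2, pH 6.0) to give OD549 of 0.4–0.8 after 18 h. It was preincubated with ten half-log inhibitor dilutions (0.03–1,000 nM final) for 1 h at 37°C, then with fetuin (5.5 mg/ml final) for 16–18 h at 37°C. Released sialic acid was read at 549 nm after periodate/TBA reaction and butanol extraction. IC50 came from a Vmax·[1−x/(K+x)] fit, mean of ≥2 experiments.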

For assay [2], the system named is Influenza A virus. Kind of assay: Ratio of IC50 for influenza A (A/Washington/29/2009 (H1N1)) virus harboring neuraminidase H275Y mutant to IC50 for influenza A (A/Washington/29/2009 (H1N1)) virus expressing wild type enzyme by fetuin substrate based colorimetric assay. Format: functional. Summed up:
(§1)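 Colorimetric NA inhibition using a virus dilution that gave 0.4–0.8 OD549. Virus preincubated 1 h at 37°C with half-log inhibitor dilutions (0.03–1,000 nM final) in MES/CaCl2 pH 6.0 buffer. Fetuin (5.5 mg/ml final) then added for 18 h at 37°C. Released sialic acid detected by periodate oxidation and thiobarbituric acid, butanol extraction, read at 549 nm. IC50 curve-fitted, ≥2 experiments. Ratio is variant IC50 over wild-type reference IC50.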

The test system of assay [3] is Influenza A virus. Kind of assay: Ratio of IC50 for influenza A (A/North Carolina/01/2009 (H1N1)) virus harboring neuraminidase H275Y mutant to IC50 for influenza A (A/Washington/29/2009 (H1N1)) virus expressing wild type enzyme by MUNANA substrate based fluorometric assay. It counts as functional.
The test system of assay [4] is Influenza A virus. The experiment in a line: Ratio of IC50 for influenza A (A/North Carolina/02/2009 (H1N1)) virus harboring neuraminidase H275Y mutant to IC50 for influenza A (A/Washington/10/2008 (H1N1)) virus expressing wild type enzyme by fetuin substrate based colorimetric assay. Format: functional.
The test system of assay [5] is Influenza A virus. Kind of assay: Antiviral activity against influenza A (A/Singapore/57/2009 (H1N1)) virus harboring neuraminidase H275Y mutant after 30 mins by NA-star substrate based chemiluminescent assay. It counts as functional, organism-based. Summed up: (§2)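 Titrated virus in NA-Star buffer (26 mM MES, 4 mM CaCl2, pH 6.0) was preincubated with ten half-log inhibitor dilutions (0.03–1,000 nM final) for 30 min at 37°C, then with substrate for 30 min at room temperature. Accelerator solution was added and luminescence read for 0.1 s. IC50 came from a Vmax·[1−x/(K+x)] fit, mean of ≥3 experiments.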

Assay [6] deals with Influenza A virus. Kind of assay: Antiviral activity against influenza A (A/Osaka/180/2009 (H1N1)) virus harboring neuraminidase H275Y mutant after 30 mins by MUNANA substrate based fluorometric assay. Format: functional, organism-based. The essentials:
(§3)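 Fluorometric NA inhibition with MUNANA (100 μM final). Titrated virus in NA-Star buffer (26 mM MES, 4 mM CaCl2, pH 6.0) was preincubated with ten half-log inhibitor dilutions (0.03–1,000 nM final) for 30 min at 37°C, then with substrate for 30 min at 37°C. The reaction was stopped with 0.1 M glycine in 25% ethanol, pH 10.7, and 4-methylumbelliferone was read at ex 365/em 450 nm. IC50 came from a Vmax·[1−x/(K+x)] fit, mean of ≥3 experiments.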

Assay [7] deals with Influenza A virus. Kind of assay: Antiviral activity against influenza A (A/Washington/29/2009 (H1N1)) virus harboring neuraminidase H275Y mutant after 30 mins by MUNANA substrate based fluorometric assay. It counts as functional, organism-based. Summed up: as §3
Assay [8] relates to Influenza A virus. Kind of assay: Antiviral activity against influenza A (A/Montana/02/2009 (H1N1)) virus harboring neuraminidase H275Y mutant after 30 mins by NA-star substrate based chemiluminescent assay. Format: functional, organism-based. The essentials: as §2
Assay [9] deals with Influenza A virus. Kind of assay: Antiviral activity against influenza A (A/North Carolina/01/2009 (H1N1)) virus harboring neuraminidase H275Y mutant after 30 mins by NA-star substrate based chemiluminescent assay. Format: functional, organism-based. Summed up:
as §2

Assay [10] deals with Influenza A virus. Kind of assay: Ratio of IC50 for influenza A (A/North Carolina/01/2009 (H1N1)) virus harboring neuraminidase H275Y mutant to IC50 for influenza A (A/Washington/29/2009 (H1N1)) virus expressing wild type enzyme by fetuin substrate based colorimetric assay. Format: functional.
For assay [11], the system named is Influenza A virus. Kind of assay: Ratio of IC50 for influenza A (A/Montana/02/2009 (H1N1)) virus harboring neuraminidase H275Y mutant to IC50 for influenza A (A/Washington/29/2009 (H1N1)) virus expressing wild type enzyme by NA-star substrate based chemiluminescent assay. It counts as functional.
The subject of assay [12] is Influenza A virus. Kind of assay: Antiviral activity against influenza A (A/Hong Kong/2369/2009 (H1N1)) virus harboring neuraminidase H275Y mutant after 30 mins by MUNANA substrate based fluorometric assay. Format: functional, organism-based. Summed up:
as §3

Assay [13] has as its system Influenza A virus. Kind of assay: Ratio of IC50 for influenza A (A/Montana/02/2009 (H1N1)) virus harboring neuraminidase H275Y mutant to IC50 for influenza A (A/Washington/29/2009 (H1N1)) virus expressing wild type enzyme by MUNANA substrate based fluorometric assay. Format: functional.
Assay [14] has as its system Influenza A virus. Kind of assay: Ratio of IC50 for influenza A (A/Singapore/57/2009 (H1N1)) virus harboring neuraminidase H275Y mutant to IC50 for influenza A (A/Washington/29/2009 (H1N1)) virus expressing wild type enzyme by fetuin substrate based colorimetric assay. Format: functional. Summed up:
as §1

Assay [15] concerns Influenza A virus. The experiment in a line: Ratio of IC50 for influenza A (A/New York/18/2009 (H1N1)) virus harboring neuraminidase H275Y mutant to IC50 for influenza A (A/Washington/10/2008 (H1N1)) virus expressing wild type enzyme by MUNANA substrate based fluorometric assay. Format: functional.
For assay [16], the system named is Influenza A virus. Kind of assay: Ratio of IC50 for influenza A (A/North Carolina/01/2009 (H1N1)) virus harboring neuraminidase H275Y mutant to IC50 for influenza A (A/Washington/29/2009 (H1N1)) virus expressing wild type enzyme by NA-star substrate based chemiluminescent assay. Format: functional.
Assay [17] concerns Influenza A virus. The experiment in a line: Ratio of IC50 for influenza A (A/Singapore/57/2009 (H1N1)) virus harboring neuraminidase H275Y mutant to IC50 for influenza A (A/Washington/29/2009 (H1N1)) virus expressing wild type enzyme by NA-star substrate based chemiluminescent assay. Format: functional. Summed up: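 Chemiluminescent NA inhibition in MES 26 mM/CaCl2 4 mM buffer, pH 6.0. […] Luminescence read for 0.1 s. IC50 from the fit y = Vmax·{1 − [x/(K + x)]}, mean of ≥3 experiments. Ratio is the H275Y variant IC50 over the pandemic wild-type reference IC50.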

The subject of assay [18] is Influenza A virus. Kind of assay: Ratio of IC50 for influenza A (A/Montana/02/2009 (H1N1)) virus harboring neuraminidase H275Y mutant to IC50 for influenza A (A/Washington/29/2009 (H1N1)) virus expressing wild type enzyme by fetuin substrate based colorimetric assay. It counts as functional.
In assay [19] the test system is Influenza A virus. Kind of assay: Antiviral activity against influenza A (A/North Carolina/01/2009 (H1N1)) virus harboring neuraminidase H275Y mutant after 30 mins by MUNANA substrate based fluorometric assay. It counts as functional, organism-based. The essentials: as §3
Assay [20] concerns Influenza A virus. The experiment in a line: Ratio of IC50 for influenza A (A/North Carolina/02/2009 (H1N1)) virus harboring neuraminidase H275Y mutant to IC50 for influenza A (A/Washington/10/2008 (H1N1)) virus expressing wild type enzyme by MUNANA substrate based fluorometric assay. It counts as functional.

Regarding `C/C=C\[C@@H]1C[C@H](C(=O)O)N[C@H]1[C@@H](NC(C)=O)[C@](C)(CCC)OC`, the IC50 amounted to 2.32 nM in the assay on Influenza A virus [1]; 1.06 nM in the assay on Influenza A virus [5]; 2.44 nM in the assay with Influenza A virus [6]; 1.76 nM in the assay with Influenza A virus [7]; 1 nM in the assay with Influenza A virus [8]; 0.84 nM with Influenza A virus [9]. Further, the IC50 in the assay with Influenza A virus [12] was 1.67 nM; in the assay on Influenza A virus [19], 1.93 nM. The “Ratio IC50” value in the assay on Influenza A virus [2] worked out at 2; with Influenza A virus [3] it was 4; with Influenza A virus [4] it was 1; in the assay with Influenza A virus [10], 2; in the assay on Influenza A virus [11], 6; in the assay on Influenza A virus [13], 5. Besides, the “Ratio IC50” value with Influenza A virus [14] stood at 1; in the assay with Influenza A virus [15], 1; with Influenza A virus [16] it was 5; in the assay on Influenza A virus [17] it was 3; in the assay on Influenza A virus [18], 2; in the assay with Influenza A virus [20], 1.

Regarding `CCC(CC)[C@H](NC(C)=O)[C@@H]1[C@H](O)[C@@H](C(=O)O)C[C@H]1NC(=N)N` [PERAMIVIR ANHYDROUS], the IC50 amounted to 105 nM in the assay on Influenza A virus [1]; 11.8 nM with Influenza A virus [5]; 97.6 nM in the assay with Influenza A virus [6]; 150 nM with Influenza A virus [7]; 15 nM in the assay with Influenza A virus [8]; 13.8 nM in the assay with Influenza A virus [9]. Besides, the IC50 in the assay with Influenza A virus [12] was 128 nM; with Influenza A virus [19], 150 nM. Further, the “Ratio IC50” value stood at 332 in the assay on Influenza A virus [2]; 831 in the assay with Influenza A virus [3]; 1 in the assay on Influenza A virus [4]; 140 with Influenza A virus [10]; 136 in the assay with Influenza A virus [11]; 1095 in the assay with Influenza A virus [13]. Moreover, the “Ratio IC50” value in the assay on Influenza A virus [14] stood at 173; with Influenza A virus [15], 1; in the assay with Influenza A virus [16], 125; with Influenza A virus [17], 84; in the assay with Influenza A virus [18], 111; in the assay on Influenza A virus [20], 1.

Values taken from ChEMBL document CHEMBL1649328, “Assessment of pandemic and seasonal influenza A (H1N1) virus susceptibility to neuraminidase inhibitors in three enzyme activity inhibition assays” (Antimicrob Agents Chemother, 2010).
